Data reported in ChEMBL document CHEMBL1124232, “Synthesis and biological activities of 4-O-(difluoromethyl)-5-substituted-uracil nucleoside analogues” (J Med Chem, 1988).

Key:
[1] = test system: Human alphaherpesvirus 1; experiment: Ability to reduce plaque formation of herpes simplex virus type 1 (HSV-1) by 50% in human embryonic lung fibroblast (HELF) cell cultures; type: functional; conditions: Human alphaherpesvirus 1, HELF; read-out: ID50 (the source's name)
Procedure, shortened: (§1)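 HELF confluent monolayers infected 1 h at 37 °C (about 50–100 plaques per bottle) with HSV-1 clinical isolate strain 77 or TK-deficient HSV-1 B 2006. Then 0.5% w/v methocel overlay with 10% fetal calf serum plus compound, 3 days at 37 °C. Neutral red staining; ID50 in µmol/L read graphically as 50% plaque-number reduction.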

[2] = Minimum concentration not causing a microscopically detectable cytotoxic alteration of normal human embryonic lung fibroblast (HELF) morphology
Procedure, shortened: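 Semiconfluent HELF monolayers, 24 h post-seeding, exposed 3 days at 37 °C to compound up to 1 mmol/L. Microscopic comparison with untreated controls; toxicity signs were cell detachment, monolayer destruction, or cells remaining semiconfluent. Value is the lowest concentration showing no detectable morphological alteration.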

[3] = test system: Human alphaherpesvirus 2; experiment: Ability to reduce plaque formation of herpes simplex virus type 2 (HSV-2) by 50% in human embryonic lung fibroblast (HELF) cell cultures; type: functional; conditions: Human alphaherpesvirus 2, HELF; read-out: ID50 (the source's name)
Procedure, shortened: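 Clinical isolate HSV-2 strain 74 adsorbed 1 h at 37 °C onto confluent HELF monolayers, aiming at 50–100 plaques per bottle. Compound added in methocel (0.5% w/v) overlay containing 10% FCS; 2 days at 37 °C. Plaques visualised with neutral red. ID50 in µmol/L determined graphically as the concentration halving plaque counts.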

[4] = test system: Human alphaherpesvirus 1; experiment: Ability to reduce plaque formation of TK deficient herpes simplex virus type 1(HSV-1) by 50% in human embryonic lung fibroblast (HELF) cell cultures; type: functional; conditions: Human alphaherpesvirus 1, HELF; read-out: ID50 (the source's name); procedure, shortened: as §1
[5] = test system: Human betaherpesvirus 5; experiment: Ability to reduce plaque formation of human cytomegalovirus (HCMV) by 50% in human embryonic lung fibroblast (HELF) cell cultures; type: functional; conditions: Human betaherpesvirus 5, HELF; read-out: ID50 (the source's name)
Procedure, shortened: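 Plaque reduction in HELF cells with laboratory HCMV strain Davis, plaques scored 8–12 days post-infection. ID50 is the concentration cutting plaque formation by 50%.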

[6] = test system: Human alphaherpesvirus 3; experiment: Ability to reduce plaque formation of varicella zoster virus (VZV) by 50% in human embryonic lung fibroblast (HELF) cell cultures; type: functional; conditions: Human alphaherpesvirus 3, HELF; read-out: ID50 (the source's name)
Procedure, shortened: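 Fresh clinical VZV isolate, strain 3/S.H., in HELF cells. Plaques counted 5–6 days post-infection. ID50 is the concentration reducing plaque formation by 50%.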

[7] = Inhibitory dose for HELF cell proliferation during 3-day treatment period; type: functional; conditions: Homo sapiens, 72 h, read-out: ID50 (the source's name)

## O=c1nc(OC(F)F)c(Br)cn1[C@@H]1O[C@H](CO)[C@@H](O)[C@H]1O
[1]
  IC50: > 250 µM
[2]
  Toxicity: > 250 µM
[3]
  IC50: > 250 µM

## O=c1nc(OC(F)F)c(F)cn1[C@@H]1O[C@H](CO)[C@@H](O)[C@@H]1O
[1]
  IC50: 110 µM
[2]
  Toxicity: > 500 µM
[3]
  IC50: 300 µM

## O=c1nc(OC(F)F)c(Br)cn1[C@@H]1O[C@H](CO)[C@@H](O)[C@@H]1O
[1]
  IC50: 3.6 µM
[2]
  Toxicity: > 1000 µM
[3]
  IC50: 17.6 µM

## O=c1nc(OC(F)F)ccn1[C@@H]1O[C@H](CO)[C@@H](O)[C@H]1O
[1]
  IC50: > 1000 µM
[2]
  Toxicity: > 1000 µM
[3]
  IC50: > 1000 µM

## O=c1nc(OC(F)F)ccn1[C@@H]1O[C@H](CO)[C@@H](O)[C@@H]1O
[1]
  IC50: 430 µM
[2]
  Toxicity: > 1000 µM
[3]
  IC50: > 1000 µM

## CCc1cn([C@H]2C[C@H](O)[C@@H](CO)O2)c(=O)nc1OC(F)F
[1]
  IC50: > 1000 µM
[2]
  Toxicity: > 1000 µM
[3]
  IC50: > 1000 µM

## O=c1[nH]c(=O)n([C@H]2C[C@H](O)[C@@H](CO)O2)cc1Br [BROXURIDINE]
[1]
  IC50: 0.8 µM
[2]
  Toxicity: > 1000 µM
[3]
  IC50: 1.4 µM

## Cc1cn(C2O[C@H](CO)[C@@H](O)[C@@H]2O)c(=O)nc1OC(F)F (some centres not stated)
[4]
  IC50: > 500 µM
[1]
  IC50: 0.8 µM
[2]
  Toxicity: > 1000 µM
[3]
  IC50: 3 µM
[5]
  IC50: > 500 µM
[6]
  IC50: 1 µM

## O=c1nc(OC(F)F)c(F)cn1[C@@H]1O[C@H](CO)[C@@H](O)[C@H]1O
[1]
  IC50: 500 µM
[2]
  Toxicity: > 500 µM
[3]
  IC50: > 500 µM

## CCc1cn([C@H]2C[C@H](O)[C@@H](CO)O2)c(=O)[nH]c1=O [EDOXUDINE]
[1]
  IC50: 10 µM
[2]
  Toxicity: > 1000 µM
[3]
  IC50: 14.5 µM

## Cc1cn([C@@H]2O[C@H](CO)[C@@H](O)[C@@H]2O)c(=O)[nH]c1=O
[4]
  IC50: > 500 µM
[1]
  IC50: 0.64 µM
[2]
  Toxicity: > 1000 µM
[3]
  IC50: 1.65 µM
[5]
  IC50: > 500 µM
[6]
  IC50: 0.53 µM

## Nc1nc2c(ncn2COCCO)c(=O)[nH]1 [ACYCLOVIR]
[1]
  IC50: 0.48 µM
[7]
  IC50: 360 µM
[3]
  IC50: 1.6 µM

## O=c1nc(OC(F)F)c(Br)cn1[C@H]1C[C@H](O)[C@@H](CO)O1
[1]
  IC50: 130 µM
[2]
  Toxicity: > 500 µM
[3]
  IC50: > 500 µM

## Cc1cn([C@H]2C[C@H](O)[C@@H](CO)O2)c(=O)nc1OC(F)F
[1]
  IC50: > 1000 µM
[2]
  Toxicity: > 1000 µM
[3]
  IC50: > 1000 µM

## O=c1nc(OC(F)F)c(/C=C/Br)cn1C1O[C@H](CO)[C@@H](O)[C@@H]1O (some centres not stated)
[1]
  IC50: 1.1 µM
[2]
  Toxicity: > 500 µM
[3]
  IC50: > 500 µM

## O=c1[nH]c(=O)n([C@@H]2O[C@H](CO)[C@@H](O)[C@@H]2O)cc1Br
[1]
  IC50: 1.35 µM
[2]
  Toxicity: > 1000 µM
[3]
  IC50: 7.9 µM

## O=c1nc(OC(F)F)c(I)cn1[C@@H]1O[C@H](CO)[C@@H](O)[C@@H]1O
[1]
  IC50: 29 µM
[2]
  Toxicity: > 1000 µM
[3]
  IC50: 82 µM

## CCc1cn(C2O[C@H](CO)[C@@H](O)[C@@H]2O)c(=O)nc1OC(F)F (some centres not stated)
[1]
  IC50: 27 µM
[2]
  Toxicity: > 500 µM
[3]
  IC50: 210 µM

## O=c1[nH]c(=O)n([C@H]2C[C@H](O)[C@@H](CO)O2)cc1/C=C/Br [BRIVUDINE]
[1]
  IC50: 0.05 µM
[7]
  IC50: 170 µM
[3]
  IC50: 27 µM

## O=c1[nH]c(=O)n([C@@H]2O[C@H](CO)[C@@H](O)[C@H]2O)cc1/C=C/Br
[1]
  IC50: 0.115 µM
[7]
  IC50: > 1000 µM
[3]
  IC50: 49 µM

## O=c1nc(OC(F)F)c(I)cn1[C@@H]1O[C@H](CO)[C@@H](O)[C@H]1O
[1]
  IC50: > 500 µM
[2]
  Toxicity: > 500 µM
[3]
  IC50: > 500 µM

## O=c1[nH]c(=O)n(C2O[C@H](CO)[C@@H](O)[C@@H]2O)cc1I (some centres not stated)
[1]
  IC50: 51 µM
[2]
  Toxicity: > 500 µM
[3]
  IC50: 70 µM
